From the RNAGym collection of RNA variant scans (doi:10.1126/science.aae0568)
Variants at the floor of the assay were thinned out.

B1: tRNA (parent)
chain: GUUCCGUUGGCGUAAUGGUAACGCGUCUCCCUCCUAAGGAGAAGACUGCGGGUUCGAGUCCCGUACGGAACG

Variants of: B1
Assay: yeast fitness relative to wild type (ratio to wild type); higher = fitter; tRNA-Arg(CCU), competitive growth, 37 C, YPD
Outline: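 Gene amplicons from the start population and from each of six end populations were read by 100-nucleotide paired-end sequencing. Those end populations came from pooled Saccharomyces cerevisiae strains carrying tRNA-Arg(CCU) gene variants at the native locus, competed in YPD at 37°C for 24 hours. Fitness relative to wild type was worked out from changes in genotype frequencies. Genotypes needed ≥ 100 starting reads, and estimates < 0.5 were set to 0.5.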

Compared with A65G C66G, U3A U7A C22U C49A is lower in yeast fitness: 0.897 for the first, ≤ 0.5 for the second.

Going from G6C A42C A65G C66G to G6C A14G C49G G50A G58A, the yeast fitness falls from 0.532 to ≤ 0.5.

First: U3A C27G C31U C33U A42C
Second: G68C A70C
The yeast fitness of the first is lower: ≤ 0.5 for the first, 0.837 for the second.

First: A14C G25C U32A A43C G63A A69C
Second: C27U A40C
The yeast fitness of the first is lower: ≤ 0.5 for the first, 0.809 for the second.

First: U19A C29A G67A
Second: U2C U8C A42C
The yeast fitness of the first is lower: ≤ 0.5 for the first, 0.676 for the second.

Compared with C11A C29A G67C, C11G A40G A45G G52A is higher in yeast fitness: ≤ 0.5 for the first, 0.577 for the second.

Compared with C5G U16A C33A, U47A G56A is higher in yeast fitness: ≤ 0.5 for the first, 0.964 for the second.

U3A U26G C49A C60A and U7G C22U U26C U64G G67C cannot be ordered by yeast fitness: ≤ 0.5 for the first, ≤ 0.5 for the second.

Going from U3A C5U C31G C62G A69U to G39C C60G, the yeast fitness rises from 0.554 to 0.619.

Compared with C11A G25C C46U G50A, C29G A36U C46G is higher in yeast fitness: ≤ 0.5 for the first, 0.755 for the second.

Compared with A37C G68U, U7G U32C C46G is lower in yeast fitness: 0.761 for the first, 0.62 for the second.

Going from U19A G67A A70U to C5A A37U C49U, the yeast fitness falls from 0.691 to ≤ 0.5.

G9C C11G C24U C31U U59A and A21G G52A A57G C66G cannot be ordered by yeast fitness: ≤ 0.5 for the first, ≤ 0.5 for the second.

Going from G17A G56A to U35A A57C, the yeast fitness falls from 0.878 to ≤ 0.5.

Compared with G56A A65C, C5U C27A A42U G48A C49G C60A is lower in yeast fitness: 1.1 for the first, 0.592 for the second.

Compared with C24A C66U, U47C U53A is lower in yeast fitness: 0.691 for the first, 0.604 for the second.

Going from C5U U35C A45C to C11G C27U C33U, the yeast fitness falls from 0.743 to 0.584.

Compared with C11A A15C C24A C27A G41C G56A, C24U U26C C49U is higher in yeast fitness: 0.542 for the first, 0.692 for the second.

U2G A14G C29G A37U and G17A C30A A36C cannot be ordered by yeast fitness: ≤ 0.5 for the first, ≤ 0.5 for the second.

First: G12C A45G
Second: C5U U28G
The yeast fitness of the first is lower: 0.684 for the first, 0.71 for the second.

G9A U16C U19G C27A C33U U53C A65U C66U and U32C C60G C66U A70U cannot be ordered by yeast fitness: ≤ 0.5 for the first, ≤ 0.5 for the second.

First: G23A A65U
Second: U7A C49A
The yeast fitness of the first is higher: 0.916 for the first, 0.634 for the second.

C5U A14G A45G A69C and C4G C30A A42C A69U cannot be ordered by yeast fitness: ≤ 0.5 for the first, ≤ 0.5 for the second.

Compared with G6C G25C, U19C C24G A37U C46U U47A is lower in yeast fitness: 0.971 for the first, ≤ 0.5 for the second.

C31U C33A A69U and C27A A42C C60U cannot be ordered by yeast fitness: ≤ 0.5 for the first, ≤ 0.5 for the second.

First: U16C A20C C27U
Second: U3G G50A C62U
The yeast fitness of the first is lower: 0.662 for the first, 1.04 for the second.

First: C5G C61U A70G
Second: C49U G63C G67C
The yeast fitness of the first is higher: 0.707 for the first, 0.53 for the second.

First: C5G C11A A15G G18A A42U
Second: G18C C30A
The yeast fitness of the first is lower: ≤ 0.5 for the first, 0.642 for the second.

Going from C22U G68U to G9A G10C A20G G25C C33U, the yeast fitness falls from 0.845 to ≤ 0.5.

Compared with C31U A42G C62U, C4G U7G G9A A20G C22A G41A A69C is lower in yeast fitness: 0.583 for the first, ≤ 0.5 for the second.

First: U13G C46U U53A
Second: C24G A57G
The yeast fitness of the first is lower: ≤ 0.5 for the first, 0.524 for the second.

Going from C24G A57U to U2C A37U U53A G63A, the yeast fitness falls from 0.578 to ≤ 0.5.

Going from A14G C24U G51A to G9A C55A, the yeast fitness rises from ≤ 0.5 to 0.707.

Going from G9A G12A C29G A65U to A36U A43G, the yeast fitness rises from ≤ 0.5 to 0.745.

C5U A43U C49U C61U and C4A A65C G67U cannot be ordered by yeast fitness: ≤ 0.5 for the first, ≤ 0.5 for the second.

First: U7A A65U A70G
Second: C49U G51A A69C
The yeast fitness of the first is higher: 0.677 for the first, 0.61 for the second.

A14U C49U C55U and A15G U54C C55G C61G A65U cannot be ordered by yeast fitness: ≤ 0.5 for the first, ≤ 0.5 for the second.

Compared with C4G C11A U19C G23C, G25C C34U A36C G41A C49G is lower in yeast fitness: 0.524 for the first, ≤ 0.5 for the second.

First: G12A A36U A37C A43G A57U
Second: C34G A69C
The yeast fitness of the first is lower: ≤ 0.5 for the first, 0.589 for the second.

Going from U28G A43G G44A to U3C A57U, the yeast fitness rises from ≤ 0.5 to 0.713.

Compared with C4A G9C C31A G41A, C11G U16A A21U G23C is lower in yeast fitness: 0.773 for the first, 0.665 for the second.

U2A C24G U32A U54C G56A and C22G G41C G52A cannot be ordered by yeast fitness: ≤ 0.5 for the first, ≤ 0.5 for the second.

U19A A37U G41C and C5U C27G C33G G41C C61A cannot be ordered by yeast fitness: ≤ 0.5 for the first, ≤ 0.5 for the second.

First: C27U C30U A40U G48C G63A
Second: U3A A42G U53A
The yeast fitness of the first is higher: 0.535 for the first, ≤ 0.5 for the second.

First: C5A G6A
Second: G18A A40G A65G
The yeast fitness of the first is higher: 0.808 for the first, ≤ 0.5 for the second.

A20U G23A C34A A36U and U16A C30G A40G U54C cannot be ordered by yeast fitness: ≤ 0.5 for the first, ≤ 0.5 for the second.

Going from C5U U26A C66U to A14U A43G C55G, the yeast fitness falls from 0.792 to ≤ 0.5.

Going from A21G C29U G41C A69U to G12A C24U G67A A69U, the yeast fitness falls from 0.63 to ≤ 0.5.

C11U U19G G51C C61G and A21C C34U G51C cannot be ordered by yeast fitness: ≤ 0.5 for the first, ≤ 0.5 for the second.

U8A U19C C31A U35G A43G U47C G52U G67A and U3A C33U A45C cannot be ordered by yeast fitness: ≤ 0.5 for the first, ≤ 0.5 for the second.

Compared with A20G U59G, C30A C46U is higher in yeast fitness: 0.921 for the first, 0.939 for the second.

Compared with A40U G52A, G38A G48A C49G A70U is lower in yeast fitness: 0.704 for the first, ≤ 0.5 for the second.

Going from U28A A45C C49A G50A to A15C C46G G50C C61A, the yeast fitness rises from ≤ 0.5 to 0.636.

Going from U8C U26A A40U to C4U G18A G23C C24G, the yeast fitness falls from 0.613 to 0.518.

G41C C61U G67A and G50C C61G A70C cannot be ordered by yeast fitness: ≤ 0.5 for the first, ≤ 0.5 for the second.

G6C C31U U35A C46G G48A C49U and U2G U16G A21U C33A C66G cannot be ordered by yeast fitness: ≤ 0.5 for the first, ≤ 0.5 for the second.

Compared with U2A C11A G38C C60A, A36C G41C C61U is lower in yeast fitness: 0.582 for the first, ≤ 0.5 for the second.

Going from A14U U26G A37C to A21G C22U A45C, the yeast fitness rises from ≤ 0.5 to 0.539.

Compared with C5G G12A C46U G52C, C5U U7G A45G A70C is lower in yeast fitness: 0.61 for the first, ≤ 0.5 for the second.

Compared with G39A A57U, A57U C62U is lower in yeast fitness: 0.834 for the first, 0.617 for the second.

Compared with C61G A70C, A20C C27U A36G A65G G67A is lower in yeast fitness: 0.763 for the first, 0.542 for the second.

C22G C24G G50A A70U and A20U C34U G51C cannot be ordered by yeast fitness: ≤ 0.5 for the first, ≤ 0.5 for the second.

G10A G18A A69C and G12C G51A U59A C62G cannot be ordered by yeast fitness: ≤ 0.5 for the first, ≤ 0.5 for the second.

Going from U8C G44C to A14U C60G, the yeast fitness falls from 0.911 to ≤ 0.5.

Going from C4A G23A C33G G58C to G25C A43C, the yeast fitness rises from ≤ 0.5 to 1.03.

Compared with G44C A45C, U26G U28A is lower in yeast fitness: 0.97 for the first, 0.62 for the second.

Compared with G9C U28C A42U U47C, U35G A57G is higher in yeast fitness: 0.54 for the first, 0.698 for the second.

U2A A36G C49A and A36C U47A G48C U54G C60G cannot be ordered by yeast fitness: ≤ 0.5 for the first, ≤ 0.5 for the second.

Going from U8A A15U C27G A36G G38U to C24A A40G C49A C61G, the yeast fitness rises from ≤ 0.5 to 0.53.

First: C5G U8C A36G A40C
Second: C30A C34A
The yeast fitness of the first is lower: 0.55 for the first, 0.76 for the second.

C4A A20G A42C C46G C49U A69C and C4G U28A G39A cannot be ordered by yeast fitness: ≤ 0.5 for the first, ≤ 0.5 for the second.

Compared with U7C C27U A45C, U8G G10A C62G is lower in yeast fitness: 0.609 for the first, ≤ 0.5 for the second.

C4A C33A A36C G67A and A14G G50C A69U cannot be ordered by yeast fitness: ≤ 0.5 for the first, ≤ 0.5 for the second.

Going from U3A A14G G23C U32A G52C to U13A U32C A69U, the yeast fitness rises from ≤ 0.5 to 0.995.

Compared with G41A C60G C61G C62U, G63A U64G is higher in yeast fitness: 0.682 for the first, 0.8 for the second.

G9A G10A A21G A57G C66U and G23A C29U C30A C46G cannot be ordered by yeast fitness: ≤ 0.5 for the first, ≤ 0.5 for the second.

Compared with A14U G17A U59C C61U, U8A C27A C49U A69U is lower in yeast fitness: 0.653 for the first, ≤ 0.5 for the second.

Compared with U2C C5A C24A U47A C66G, A21G C24A A43U A57U C66A is higher in yeast fitness: ≤ 0.5 for the first, 0.574 for the second.

Compared with C33G G38C A70C, C4G G23A A36G G68U is lower in yeast fitness: 0.705 for the first, ≤ 0.5 for the second.

Going from U26A G67C to G52A G58A A65G, the yeast fitness falls from 0.829 to 0.684.

Going from A42C A69C to G10A C24U, the yeast fitness rises from 0.939 to 0.977.

First: U19A C30A A43G C49U C55A
Second: C11G G12A U19C
The yeast fitness of the first is higher: 0.64 for the first, ≤ 0.5 for the second.

C4U C5G U16C C24G A42C G56A and U8G C33A A37U G38C A70C cannot be ordered by yeast fitness: ≤ 0.5 for the first, ≤ 0.5 for the second.

Work on G6U A65C yielded a yeast fitness of 0.799.
